Where “and” joins values, the source holds several entries; their conditions need not be identical. Equal entries are not always repeated.

Assay [1] deals with T1, Telomerase reverse transcriptase (Homo sapiens, UniProt O14746). Description: Effect of varying the number and disposition of charged groups around the compound nucleus on telomerase inhibition at 25 uM. Summed up: (§1)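 HeLa cell extract (60 µg total protein) as the telomerase source in a primer-extension assay with 1 µM 5′-biotinylated (TTAGGG)3 primer, 1.2 µM 32P-dGTP, and 1 mM each of dATP and dTTP. Buffer was Tris-OAc at pH 8.5 with KOAc, MgCl2, BME and spermidine. Porphyrin was fixed at 25 µM and reactions ran at 37 °C for 30 min. Products were run on 8% denaturing PAGE and quantified by autoradiogram densitometry, giving % inhibition relative to a porphyrin-free control.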

In assay [2] the target is T1, Telomerase reverse transcriptase. Nature of the assay: Effect of combination of charged and hydrogen bonding groups on telomerase inhibition at 25 uM. Summed up:
as §1

Assay [3] shares this target. Nature of the assay: Dependence of telomerase inhibition on the ability to stack with G-tetrads. The following applies: concentration not given here. In outline:
as §1

Assay [4] has the same target. Nature of the assay: Effect of substituent bulk on telomerase inhibition at 25 uM. In outline:
as §1

For assay [5] the target is unchanged. Description: Effect of uncharged hydrogen bonding group on telomerase inhibition at 25 uM. In outline: as §1
Assay [6] shares this target. Description: Effect of meso group on telomerase inhibition at 25 uM. In outline: as §1
For assay [7] the target is unchanged. Nature of the assay: Percentage inhibition of human telomerase at 25 uM concentration in HeLa cell. It is filed as cell-based. In outline:
as §1

Assay [8] has the same target. Nature of the assay: Apparent telomerase inhibition by mixed mechanism.
Assay [9] shares this target. Nature of the assay: Apparent telomerase inhibition by G-quadruplex mechanism.

T1 sequence (O14746 whole entry): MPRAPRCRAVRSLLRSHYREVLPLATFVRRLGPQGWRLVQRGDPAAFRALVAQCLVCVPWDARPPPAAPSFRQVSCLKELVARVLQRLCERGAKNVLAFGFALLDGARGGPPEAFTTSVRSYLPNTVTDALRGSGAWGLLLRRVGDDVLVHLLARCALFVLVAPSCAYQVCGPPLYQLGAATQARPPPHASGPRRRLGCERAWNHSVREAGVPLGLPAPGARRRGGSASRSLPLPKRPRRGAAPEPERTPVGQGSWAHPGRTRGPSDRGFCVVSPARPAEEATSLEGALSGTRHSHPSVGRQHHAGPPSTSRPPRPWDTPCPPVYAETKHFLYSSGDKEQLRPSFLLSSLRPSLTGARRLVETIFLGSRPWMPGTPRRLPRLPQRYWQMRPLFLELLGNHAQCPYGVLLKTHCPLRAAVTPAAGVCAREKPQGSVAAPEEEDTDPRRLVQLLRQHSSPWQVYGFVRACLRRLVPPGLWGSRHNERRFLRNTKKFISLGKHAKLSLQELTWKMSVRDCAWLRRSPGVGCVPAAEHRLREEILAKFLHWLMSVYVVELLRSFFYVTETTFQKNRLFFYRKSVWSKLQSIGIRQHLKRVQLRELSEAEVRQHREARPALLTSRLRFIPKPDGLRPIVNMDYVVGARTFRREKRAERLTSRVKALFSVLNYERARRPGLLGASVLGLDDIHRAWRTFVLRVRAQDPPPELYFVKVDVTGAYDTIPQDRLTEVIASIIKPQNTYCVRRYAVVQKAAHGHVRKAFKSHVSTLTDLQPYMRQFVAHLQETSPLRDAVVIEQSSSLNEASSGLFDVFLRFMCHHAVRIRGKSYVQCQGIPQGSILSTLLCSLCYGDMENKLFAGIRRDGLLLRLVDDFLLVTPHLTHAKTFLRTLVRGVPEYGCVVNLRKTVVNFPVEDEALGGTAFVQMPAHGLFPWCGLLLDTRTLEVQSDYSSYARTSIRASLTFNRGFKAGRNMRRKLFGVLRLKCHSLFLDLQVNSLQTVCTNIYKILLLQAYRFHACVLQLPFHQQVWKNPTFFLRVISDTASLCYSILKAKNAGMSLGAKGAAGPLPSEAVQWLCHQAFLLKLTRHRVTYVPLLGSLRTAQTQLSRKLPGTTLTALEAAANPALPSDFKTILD

For the compound `C[n+]1ccc(-c2c3nc(c(-c4cc[n+](C)cc4)c4ccc([nH]4)c(-c4cc[n+](C)cc4)c4ccc([nH]4)c(-c4cc[n+](C)cc4)c4nc2C=C4)C=C3)cc1`, the inhibition (commonly the change of the read-out against control, counted positive when it falls) is 62% in assay [1]; 60% in assay [2]; 66% in assay [3]; 60% in assay [4]; 60% in assay [5]; 67% in [6].

Compound `CC1=C(CCNCCN)c2cc3[nH]c(cc4[nH]c(cc5nc(cc1n2)C(C)=C5CCNCCN)c(C)c4CCNCCN)c(CCNCCN)c3C` registered an inhibition in assay [7] of 0%.

For `C[n+]1cccc(-c2c3nc(c(-c4cc5ccccc5[n+](C)c4)c4ccc([nH]4)c(-c4ccc[n+](C)c4)c4nc(c(-c5cc6ccccc6[n+](C)c5)c5ccc2[nH]5)C=C4)C=C3)c1`, in [8], the 50% inhibitory concentration (IC50) (in general, the concentration needed to halve the response being measured) was 10 µM.

For `OCC[n+]1ccc(-c2c3nc(c(-c4cc[n+](CCO)cc4)c4ccc([nH]4)c(-c4cc[n+](CCO)cc4)c4ccc([nH]4)c(-c4cc[n+](CCO)cc4)c4nc2C=C4)C=C3)cc1`, the IC50 in [8] was 30 µM.

As for `C[n+]1cc(-c2c3nc(c(-c4cc5ccccc5[n+](C)c4)c4ccc([nH]4)c(-c4cc5ccccc5[n+](C)c4)c4ccc([nH]4)c(-c4cc5ccccc5[n+](C)c4)c4nc2C=C4)C=C3)cc2ccccc21`, the inhibition in [1] was determined as 37%; in assay [2], 30%; in assay [3], 14%; in assay [4], 28%; in assay [5] it was 28%; in assay [6] it was 32%.

`C[n+]1ccc(-c2c3nc(c(-c4ccc(C(=O)NCCBr)cc4)c4nc(c(-c5cc[n+](C)cc5)c5ccc([nH]5)c(-c5cccc(C(=O)NCCBr)c5)c5ccc2[nH]5)C=C4)C=C3)cc1`: in assay [8], the IC50 is 15 µM.

Consider `C[n+]1cccc(-c2c3ccc([nH]3)c(-c3cc4ccccc4[n+](C)c3)c3nc(c(-c4cc5ccccc5[n+](C)c4)c4nc(c(-c5cc6ccccc6[n+](C)c5)c5ccc2[nH]5)C=C4)C=C3)c1`, for which the half-inhibitory concentration (IC50) in assay [8] was 5 µM.

With `C[n+]1ccc(-c2c3nc(c(-c4cc[n+](C)cc4)c4ccc([nH]4)c(-c4cc[n+](C)cc4)c4nc(c(-c5cc[n+](C)cc5)c5ccc2[nH]5)C=C4)C=C3)cc1` [TMPYP4 CHLORIDE], the concentration for half-maximal inhibition (IC50) in assay [9] was 6.25 µM and 10 µM.

The compound `C[n+]1cccc(-c2c3nc(c(-c4ccc[n+](C)c4)c4ccc([nH]4)c(-c4ccc[n+](C)c4)c4ccc([nH]4)c(-c4ccc[n+](C)c4)c4nc2C=C4)C=C3)c1` gave an inhibition in assay [4] of 50%. For the same compound, the IC50 in assay [9] was 25 µM and 12 µM.

Source of the values: ChEMBL document CHEMBL1134646, “Quadruplex-interactive agents as telomerase inhibitors: synthesis of porphyrins and structure-activity relationship for the inhibition of telomerase” (J Med Chem, 2001).
